Experimental data reported in ChEMBL document CHEMBL1145835, “Novel potent 5-HT(1F) receptor agonists: structure-activity studies of a series of substituted N-[3-(1-methyl-4-piperidinyl)-1H-pyrrolo[3,2-b]pyridin-5-yl]amides” (J Med Chem, 2003).

What follows are compounds tested against T1, 5-hydroxytryptamine receptor 1A (Homo sapiens, UniProt P08908) (assay: In vitro binding affinity by radioligand binding assay using cell line expressing human 5-hydroxytryptamine 1A receptor).
T1 sequence (P08908 whole entry): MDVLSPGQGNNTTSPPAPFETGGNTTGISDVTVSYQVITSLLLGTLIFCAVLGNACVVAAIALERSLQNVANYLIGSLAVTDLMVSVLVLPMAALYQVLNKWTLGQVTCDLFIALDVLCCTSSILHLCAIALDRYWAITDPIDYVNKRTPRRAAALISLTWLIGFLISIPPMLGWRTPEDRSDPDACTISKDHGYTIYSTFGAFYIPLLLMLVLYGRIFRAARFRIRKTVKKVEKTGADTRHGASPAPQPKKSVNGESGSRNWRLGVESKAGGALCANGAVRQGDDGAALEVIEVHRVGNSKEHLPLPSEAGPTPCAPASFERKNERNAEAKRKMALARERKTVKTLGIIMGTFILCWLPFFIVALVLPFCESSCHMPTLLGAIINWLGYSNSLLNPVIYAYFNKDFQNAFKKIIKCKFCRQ
Method in brief: (§1)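 Ki (nM) from radioligand binding on cell lines each expressing one human serotonin receptor subtype. Values are means of at least three determinations with SEM. ND: Ki not determined, when a 10⁻⁷ M test ligand gave <50% displacement of radioligand.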
`CN1CCC(c2c[nH]c3cnc(NC(=O)c4ccc(F)cc4)nc23)CC1` gave a Ki of 200 nM. With `CN1CCC(c2c[nH]c3ccc(NC(=O)c4cccc(C#N)c4)nc23)CC1` the Ki was 100 nM. `CN1CCC(c2c[nH]c3ccc(NC(=O)c4ccc(Cl)cc4Cl)nc23)CC1` showed a Ki of 5.1 nM.

What follows are compounds tested against 5-hydroxytryptamine receptor 1D (Homo sapiens, UniProt P28221) (assay: In vitro binding affinity by radioligand binding assay using cell line expressing human 5-hydroxytryptamine 1D receptor).
Sequence of 5-hydroxytryptamine receptor 1D (P28221 whole entry): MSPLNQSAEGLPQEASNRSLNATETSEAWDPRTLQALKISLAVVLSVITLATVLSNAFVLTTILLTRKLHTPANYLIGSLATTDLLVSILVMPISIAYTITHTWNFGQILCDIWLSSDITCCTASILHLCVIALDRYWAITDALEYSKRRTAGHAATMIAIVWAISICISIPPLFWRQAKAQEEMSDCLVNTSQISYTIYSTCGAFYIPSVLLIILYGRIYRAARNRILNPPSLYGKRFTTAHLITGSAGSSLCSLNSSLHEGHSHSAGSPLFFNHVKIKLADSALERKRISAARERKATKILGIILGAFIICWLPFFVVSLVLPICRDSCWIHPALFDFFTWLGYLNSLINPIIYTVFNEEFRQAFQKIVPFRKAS
Method in brief: as §1
`CN1CCC(c2c[nH]c3ccc(OS(C)(=O)=O)nc23)CC1` showed a Ki of 8 nM. With `COc1ccc2[nH]cc(C3CCN(C)CC3)c2n1` the Ki was 23 nM. In the case of `CCNC(=O)Nc1ccc2[nH]cc(C3CCN(C)CC3)c2n1`, the Ki is reported as 40 nM. `CN1CCC(c2c[nH]c3ccc(OS(=O)(=O)c4ccc(F)cc4)nc23)CC1` showed a Ki of 30 nM. For `CNC(=O)Nc1ccc2[nH]cc(C3CCN(C)CC3)c2n1`, the Ki was 8.5 nM. Compound `CN1CCC(c2c[nH]c3ccc(N)nc23)CC1` has a Ki of 420 nM. Work on `CCCCCCCC(=O)Nc1ccc2[nH]cc(C3CCN(C)CC3)c2n1` yielded a Ki of 110 nM. Work on `CN1CCC(c2c[nH]c3ccc(NS(C)(=O)=O)nc23)CC1` yielded a Ki of 380 nM. With `CN1CCC(c2c[nH]c3cnc(NC(=O)c4ccc(F)cc4)nc23)CC1` the Ki was 1900 nM. With `CN1CCC(c2c[nH]c3ccc(NC(=O)c4ccc(Cl)cc4Cl)nc23)CC1` the Ki was 83 nM. In the case of `CN1CCC(c2c[nH]c3ccc(NC(=O)Nc4ccc(F)cc4)nc23)CC1`, the Ki is reported as 3.8 nM.

The compounds below were run against T2, 5-hydroxytryptamine receptor 1F (Homo sapiens, UniProt P30939) (assay: In vitro binding affinity was determined by radioligand binding assay using cell line expressing human 5-hydroxytryptamine 1F receptor).
T2 sequence (P30939 whole entry): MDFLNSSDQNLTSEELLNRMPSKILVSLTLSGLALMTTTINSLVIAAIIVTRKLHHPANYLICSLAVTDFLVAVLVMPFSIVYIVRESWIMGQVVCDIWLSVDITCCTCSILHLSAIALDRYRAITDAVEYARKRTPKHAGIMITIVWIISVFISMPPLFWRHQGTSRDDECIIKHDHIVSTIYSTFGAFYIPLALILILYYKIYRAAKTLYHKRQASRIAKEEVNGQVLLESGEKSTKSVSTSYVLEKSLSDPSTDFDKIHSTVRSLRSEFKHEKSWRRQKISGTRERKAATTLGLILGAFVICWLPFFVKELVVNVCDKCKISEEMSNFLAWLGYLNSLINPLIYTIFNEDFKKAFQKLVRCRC
Method in brief: as §1
In the case of `CCCCN1CCC(c2c[nH]c3ccc(NC(=O)c4ccc(F)cc4)nc23)CC1`, the Ki is reported as 14 nM. `CN1CCC(c2c[nH]c3ccc(OS(C)(=O)=O)nc23)CC1` showed a Ki of 4.7 nM. For `COc1ccc2[nH]cc(C3CCN(C)CC3)c2n1`, the Ki was 23 nM. With `CC(=O)Nc1ccc2[nH]cc(C3CCNCC3)c2n1` the Ki was 45 nM. With `CCC(=O)Nc1ccc2[nH]cc(C3CCNCC3)c2n1` the Ki was 35 nM. Compound `O=C(Nc1ccc2[nH]cc(C3CCN(CCc4ccccc4)CC3)c2n1)c1ccc(F)cc1` has a Ki of 75 nM. Work on `CN1CCC(c2c[nH]c3ccc(O)nc23)CC1` yielded a Ki of 100 nM. Work on `CCNC(=O)Nc1ccc2[nH]cc(C3CCN(C)CC3)c2n1` yielded a Ki of 3.8 nM. For `CCN1CCC(c2c[nH]c3ccc(NC(=O)c4ccc(F)cc4)nc23)CC1`, the Ki was 170 nM. In the case of `CCN1CC=C(c2c[nH]c3ccc(NC(=O)c4ccc(F)cc4)nc23)CC1`, the Ki is reported as 25 nM. `CN1CCC(c2c[nH]c3ccc(NS(=O)(=O)c4ccc(F)cc4)nc23)CC1` showed a Ki of 27 nM. Compound `CN1CCC(c2c[nH]c3ccc(OS(=O)(=O)c4ccc(F)cc4)nc23)CC1` has a Ki of 7.5 nM. `CNC(=O)Nc1ccc2[nH]cc(C3CCN(C)CC3)c2n1` showed a Ki of 2.5 nM. `CN1CCC(c2c[nH]c3ccc(N)nc23)CC1` was tested, and the Ki was 100 nM. With `CCCCCCCC(=O)Nc1ccc2[nH]cc(C3CCN(C)CC3)c2n1` the Ki was 20 nM. With `CCN1CC=C(c2c[nH]c3ccc(NC(C)=O)nc23)CC1` the Ki was 21 nM. `CN1CCC(c2c[nH]c3ccc(NS(C)(=O)=O)nc23)CC1` was tested, and the Ki was 19 nM. `CN1CCC(c2c[nH]c3ccc(NC(=O)C(C)(C)C)nc23)CC1` was tested, and the Ki was 62 nM. Compound `CCCCCC(=O)Nc1ccc2[nH]cc(C3CCN(C)CC3)c2n1` has a Ki of 13 nM. With `CCCN1CCC(c2c[nH]c3ccc(NC(=O)c4ccc(F)cc4)nc23)CC1` the Ki was 18 nM. `CC(C)N1CCC(c2c[nH]c3ccc(NC(=O)c4ccc(F)cc4)nc23)CC1` gave a Ki of 30 nM. In the case of `O=C(Nc1ccc2[nH]cc(C3CCNCC3)c2n1)c1ccc(F)cc1`, the Ki is reported as 9.5 nM. For `CN1CCC(c2c[nH]c3cnc(NC(=O)c4ccc(F)cc4)nc23)CC1`, the Ki was 67 nM. `CN1CCC(c2c[nH]c3ccc(NC(=O)c4cccc(C#N)c4)nc23)CC1` gave a Ki of 11 nM. For `CN1CCC(c2c[nH]c3ccc(NC(=O)c4ccc(Cl)cc4Cl)nc23)CC1`, the Ki was 4.1 nM. Work on `CN1CCC(c2c[nH]c3ccc(NC(=O)Nc4ccc(F)cc4)nc23)CC1` yielded a Ki of 11 nM. In the case of `CCCCC(=O)Nc1ccc2[nH]cc(C3CCN(C)CC3)c2n1`, the Ki is reported as 14 nM.

These compounds were tested against 5-hydroxytryptamine receptor 1B (Homo sapiens, UniProt P28222) (assay: In vitro binding affinity by radioligand binding assay using cell line expressing human 5-hydroxytryptamine 1B receptor).
Sequence of 5-hydroxytryptamine receptor 1B (P28222 whole entry): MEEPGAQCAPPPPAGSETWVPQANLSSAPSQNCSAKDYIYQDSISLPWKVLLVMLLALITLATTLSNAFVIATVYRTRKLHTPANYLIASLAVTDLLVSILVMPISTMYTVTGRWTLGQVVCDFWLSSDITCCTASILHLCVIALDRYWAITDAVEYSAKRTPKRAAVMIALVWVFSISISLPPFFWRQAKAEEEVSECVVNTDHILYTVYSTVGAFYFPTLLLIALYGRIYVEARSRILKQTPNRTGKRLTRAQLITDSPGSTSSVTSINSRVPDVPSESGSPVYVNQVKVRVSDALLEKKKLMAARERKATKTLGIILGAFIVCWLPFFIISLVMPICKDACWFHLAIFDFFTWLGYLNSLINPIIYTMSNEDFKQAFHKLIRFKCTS
Method in brief: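 Ki (nM) from radioligand binding on cell lines each expressing one human serotonin receptor subtype. Values are means of at least three determinations with SEM.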
Compound `CN1CCC(c2c[nH]c3ccc(OS(C)(=O)=O)nc23)CC1` has a Ki of 25 nM. `COc1ccc2[nH]cc(C3CCN(C)CC3)c2n1` was tested, and the Ki was 110 nM. With `CNC(=O)Nc1ccc2[nH]cc(C3CCN(C)CC3)c2n1` the Ki was 14 nM. `CN1CCC(c2c[nH]c3ccc(N)nc23)CC1` was tested, and the Ki was 800 nM. With `CCCCCCCC(=O)Nc1ccc2[nH]cc(C3CCN(C)CC3)c2n1` the Ki was 32 nM. `CN1CCC(c2c[nH]c3ccc(NS(C)(=O)=O)nc23)CC1` showed a Ki of 610 nM. Work on `CN1CCC(c2c[nH]c3cnc(NC(=O)c4ccc(F)cc4)nc23)CC1` yielded a Ki of 6000 nM. Compound `CN1CCC(c2c[nH]c3ccc(NC(=O)c4cccc(C#N)c4)nc23)CC1` has a Ki of 590 nM. `CN1CCC(c2c[nH]c3ccc(NC(=O)Nc4ccc(F)cc4)nc23)CC1` gave a Ki of 3.2 nM.
